# RBBP9 inh: human RBBP9 hydrolase inhibition; recombinant RBBP9, FP-Rh probe fluorescence polarization; inhibition, % at 7.94 µM; 0.2% of 220,000 active; AID 1515;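 active means inhibition above the campaign mean of all tested compounds plus 3 SD, cut at about 14% in these data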;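 further: plate controls were DMSO wells with RBBP9 for no effect and wells lacking RBBP9 protein for full effect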
#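 System: RBBP9 protein | Quantity: 2.5 µM RBBP9 dispensing solution, before mixing | Reagent: FP-Rh probe, 375 nM dispensing solution | Timing: Enzyme-compound preincubation 30 min, then probe labeling 45 min, 25 °C | Measured by: Fluorescence polarization | Read-out: % inhibition | Replication: One well per compound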
# 14-3-3 Bad inh: disrupts binding of bovine 14-3-3 zeta to phospho-Bad peptide; 0.71% of 220,000 active; AID 781; inhibition, % at 21.7 µM; TR-FRET 14-3-3zeta/Dy647-pBad peptide displacement, 1 h; P63103;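 active means inhibition above about 70%, limit read from the data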;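 further: 0% = full 14-3-3 plus peptide FRET controls and 100% = background without 14-3-3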
# NCF1 inh: p47phox (human) inhibition | 0.53% of 220,000 active | p47phox/p22phox peptide binding, fluorescence polarization, 2 h | P14598 | inhibition, % at 24.7 µM;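 further: 0% = p47phox with labelled peptide and 100% = labelled peptide alone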
# Target sequence (P14598 whole entry, looked up): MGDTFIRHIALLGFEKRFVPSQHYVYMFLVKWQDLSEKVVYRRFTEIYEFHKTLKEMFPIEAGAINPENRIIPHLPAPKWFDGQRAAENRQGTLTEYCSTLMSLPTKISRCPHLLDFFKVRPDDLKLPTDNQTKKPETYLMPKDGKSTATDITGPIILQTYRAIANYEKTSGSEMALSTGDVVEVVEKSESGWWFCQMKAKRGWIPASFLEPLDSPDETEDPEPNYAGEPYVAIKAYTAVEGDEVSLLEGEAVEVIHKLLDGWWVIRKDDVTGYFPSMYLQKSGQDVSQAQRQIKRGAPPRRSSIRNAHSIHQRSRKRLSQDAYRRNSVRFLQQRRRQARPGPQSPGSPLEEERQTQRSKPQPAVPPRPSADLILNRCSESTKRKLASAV
# WT yeast gro inh: growth inhibition of WT yeast, mitochondrial fusion screen. mitochondrial fusion phenotypic screen, WT strain. inhibition, % at 10 µM. 2.1% of 190,000 active. AID 1362; in the data active means inhibition above about 58%; tested in S. cerevisiae
# EBV gp42 inh: EBV gp42 inhibition; Q1HVG2; Fluorescence polarization binding assay, mP read-out; 0.42% of 220,000 active; inhibition, % (tested at 21.74 µM); in the data active means inhibition above about 50%
# Target sequence (Q1HVG2 whole entry, looked up): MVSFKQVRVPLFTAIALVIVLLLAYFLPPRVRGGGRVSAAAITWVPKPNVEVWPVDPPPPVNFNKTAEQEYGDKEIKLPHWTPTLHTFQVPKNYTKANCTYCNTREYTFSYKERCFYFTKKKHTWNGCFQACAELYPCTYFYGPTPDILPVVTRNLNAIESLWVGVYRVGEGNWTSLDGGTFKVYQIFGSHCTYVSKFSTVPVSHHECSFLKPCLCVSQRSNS
# eIF4E 4G PPI: inhibitors of eIF4E and eIF4G interaction in translation initiation; TR-FRET eIF4E-eIF4GI(517-606) binding, 2 h; AID 782; inhibition, % at 21.7 µM; 0.37% of 220,000 active; P63073+Q04637;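 further: 0% = full FRET control wells and 100% = background wells lacking eIF4GI fragment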
# Starred values were filed as active, the others as inactive; . = no result shown; [ ] = remark or other dose. Sampled rows, rich in hits. Any-hit rate of the full collection: about 3.7%.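 How the source made its calls, unless noted: active means inhibition above about 30% (limit read from the data); inactive means the rest.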
SMILES,RBBP9 inh,14-3-3 Bad inh,NCF1 inh,WT yeast gro inh,EBV gp42 inh,eIF4E 4G PPI
Cc1ccc(-c2cc(C(F)F)n3ncc(C(=O)Nc4c(C)nn(Cc5ccccc5Cl)c4C)c3n2)cc1,-3,-11,-1,76*,-12,-1
CC(C)(C)c1ccccc1NC(=S)NCc1ccccc1,-5,-6,-3,63*,-21,0
CN1C(=O)C(CC(=O)O)S/C1=N\N=C\c1ccc(O)cc1O (stereo not drawn),3,-3,-2,.,-7,6
CCOC(=O)c1sc(NC(=O)/C=C/c2cnn(C)c2C)c(C(=O)OC(C)C)c1C,-5,-6,-11,59*,-16,-4
O=C(NC(NC(=S)Nc1ccccc1Cl)C(Cl)(Cl)Cl)c1cccc(Cl)c1 (stereo not drawn),-50,2,-14,42,3,3
Cc1ccc(NC(=S)N2CCC(c3ccc(C)cc3)C2)cc1 (stereo not drawn),0,-1,.,75*,-2,-1
CCCCN(CC)C(=O)c1cc2cc3ccc(OC)cc3nc2o1,-5,1,-11,5,-12,4
Cc1ccc(NC(=O)C2CCCN2S(=O)(=O)c2ccc3c(c2)n(C)c(=O)c(=O)n3C)c(C)c1 (stereo not drawn),-5,5,-9,.,-11,4
O=[N+]([O-])c1cccc(S(=O)(=O)Nc2nc3ccccc3nc2Nc2cccc(S(=O)(=O)N3CCCCC3)c2)c1,-8,10,-30,-21,-4,9
O=C(Cn1ncc2c(=O)oc3ccccc3c21)N1CCc2ccccc2C1,-8,13,-3,9,-7,-4
Cc1cc(C)cc(Oc2ccc(N)cc2)c1,-10,-5,-8,-20,-5,-1
Cc1ccc2c(N)c(C)ccc2c1,-7,-22,-16,-1,-17,1
COc1cccc(CC2(CO)CCN(Cc3ccc4cccc(F)c4n3)CC2)c1,-3,90*,-29,-7,-4,4
O=C(c1ccco1)N(c1ccccn1)c1ccccn1,-1,7,-10,-8,-10,4
C/C(=N\Nc1nc(N)cc(Cl)n1)c1cccc(N)c1,-9,-13,-2,-6,-19,0
COc1ccc(Cn2cnc([N+](=O)[O-])c2)cc1[N+](=O)[O-],-1,99*,1,.,-11,1
CC(C)(C)c1cc(C(c2cccnc2)N2CCN(CCO)CC2)cc(C(C)(C)C)c1O (stereo not drawn),-7,8,11,72*,-5,8
COc1ccc(/C=C/C2=CC(C)(C)NC(=S)N2)cc1,1,1,2,11,-10,1
O=C(CN1CCN(c2ccccc2)CC1)Nc1cccc([N+](=O)[O-])c1,-4,-8,-8,0,-24,-3
O=C(NC1CC1)C1=C[C@@H](c2ccc(Br)cc2)C[C@@H](OCCCCO)O1,0,0,.,6,-8,5
CN1CC=C2C(C#N)=C(N)C(C#N)(C#N)[C@H](c3ccoc3)[C@H]2C1,-7,11,-5,20,62*,-5
COC(=O)c1cccc(C23CC4(C2)[C@H](CN(Cc2cccnc2)[C@@H]4c2ccccc2)C3c2ccc(C(F)(F)F)cc2)c1 (stereo partly drawn),.,-1,-10,.,-9,-1
CC1(C)CC2CC(C)(CN2/C=N/c2sc3c(c2C#N)CC(C)(C)NC3(C)C)C1 (stereo not drawn),5,-6,-13,.,-15,0
COc1cccc([C@@H]2Oc3ccc(OC)cc3C(=O)[C@H]2OC(=O)N[C@H](C)C2CCCCC2)c1,-8,-2,-1,22,-15,1
O=[N+]([O-])c1cccc(-c2cn3ccccc3n2)c1,2,-13,-7,-6,-16,-2
SMILES,RBBP9 inh,14-3-3 Bad inh,NCF1 inh,WT yeast gro inh,EBV gp42 inh,eIF4E 4G PPI
O=C(Oc1cccnc1)c1ccco1,-3,81*,-10,-6,5,-1
COc1ccccc1Oc1ccc2c(c1)C(=O)N(c1cccc(O)c1)C2=O,-8,-8,-13,-28,-17,9
CCCc1nn(C)c(C(=O)Nc2ccc(C(C)(C)C)cc2)c1Cl,-3,-7,3,63*,13,-2
CC1CCN(C(=O)c2ccc3c(c2NCCO)C(=O)c2ccccc2C3=O)CC1,-5,-8,11,71*,9,-12
Clc1ccc(NC2(c3nnnn3C3CCCCC3)CCCCC2)cc1,-2,17,-9,-8,-22,1
O=[N+]([O-])c1ccc(-c2cn(-c3ccc(Cl)cc3)c(=S)[nH]2)cc1,-8,26,14,11,54*,6
COc1ccc(NC(=O)c2cc(-c3cc(C)cc(C)c3O)n[nH]2)cc1Cl,-28,-2,-28,66*,-2,-12
CCC(C(=O)OC)(C(=O)OC)c1ccc([N+](=O)[O-])cc1,-4,-6,7,3,4,4
C[C@@]12CCC=C[C@H]1[C@H](c1ccc(F)c(/C=C/c3ccccc3)c1)N(Cc1ccccc1)C2=O,.,-2,-8,.,-10,-5
CCNc1nc(Sc2ccc(C)cc2)cc(C(F)(F)F)n1,10,-10,-11,85*,-12,4
COc1cc2c(cc1OC)/C(=C/C(=O)N1CCOCC1)NC(C)(C)C2,-6,68,-14,-7,-11,13
COc1cccc(OC)c1C(=O)N1CCN(Cc2ccccc2C(F)(F)F)CC1,-3,84*,-2,11,0,-5
CCc1ccccc1N1CSC2=C(C#N)C(c3cc(OC)c(OC)cc3OC)CC(=O)N2C1 (stereo not drawn),-2,12,31*,-1,-32,18
COc1ccc2ccccc2c1CN1CCN(Cc2ccccc2)CC1,1,91*,-9,-1,-14,-1
COc1ccc(/C=C2\CCCc3c2nc2ccccc2c3C(=O)O)cc1OC,7,4,-4,.,105*,0
O=C(NCCc1ccccn1)c1cc(-c2cccc3ccccc23)nc2ccccc12,-6,-3,-6,-3,-11,2
O=C(Nc1nc(-c2ccccc2)c(-c2ccccc2)o1)c1ccc(F)cc1,-10,-21,-14,17,-5,7
Nc1cccc(C(=O)OCC(=O)Nc2cccc3c2C(=O)c2ccccc2C3=O)c1,-4,57,14,14,92*,8
N#C/C(=C(/O)c1ccco1)c1nc2ccccc2s1,2,-1,-20,12,0,3
O=C(NNS(=O)(=O)c1ccc2ccccc2c1)NC1CCCCC1,-8,-8,3,-10,1,12
Cc1ccc(/C=N/Nc2ccnc3cc(Cl)ccc23)c(C)c1,3,68,47*,98,-42,6
CCC(NC(=O)c1ccccc1NC(=O)c1ccc(OC)cc1)C(=O)N1CCCC1 (stereo not drawn),-3,2,-12,-8,-6,1
N#CC1=C2N=C(N)c3ccccc3N2C2=C(C(=O)CCC2)C1c1ccc(F)cc1 (stereo not drawn),-2,-9,-4,.,2,94*
Cc1ccc(-n2cc(-c3ccccc3)c3c(N4CCN(C)CC4)ncnc32)cc1,0,-10,-9,62*,-36,-7
CCc1ccc(-n2cc(-c3ccc([N+](=O)[O-])cc3)[nH]c2=S)cc1,-4,-2,-6,-5,-10,2

# From PubChem
